Measured values of several laboratories.
BACE1: Beta-secretase 1 (BACE1, Homo sapiens, UniProt P56817)
ELANE: Neutrophil elastase (ELANE, Homo sapiens, UniProt P08246)
MCU: Calcium uniporter protein, mitochondrial (MCU, Homo sapiens, UniProt Q8NE86)

| Structure (SMILES) | target | observed | mode | method | pH | IC50 [nM] |
| --- | --- | --- | --- | --- | --- | --- |
| Brc1cc2c(N3CCNCC3)nccn2c1 | BACE1 | enzyme activity | inhibitor | FRET | pH 5 | 600000 |
| COc1cc(OC)c2c(O)c3c(=O)cc(C)oc3cc2c1 | BACE1 | enzyme activity | inhibitor | FRET |  | > 100000 |
| CC(C)C[C@H](NC(=O)[C@H](Cc1ccccc1)NC(=O)c1cnccn1)B(O)O | ELANE | enzyme activity | inhibitor |  |  | > 33000 |
| CN[C@@H]1C[C@H]2O[C@@](C)([C@@H]1OC)n1c3ccccc3c3c4c(c5c6ccccc6n2c5c31)C(=O)NC4 | Serine/threonine-protein kinase LMTK3 (LMTK3, Homo sapiens, UniProt Q96Q04) | enzyme activity | inhibitor | TR-FRET |  | 0.0045 |
| O=C(O)c1c(Cl)c(Cl)c(Cl)c(Cl)c1-c1c2cc(I)c(=O)c(I)c-2oc2c(I)c(O)c(I)cc12 | Delta-aminolevulinic acid dehydratase (Homo sapiens, UniProt P13716, C162A/K59N) | enzyme activity | inhibitor | absorbance | pH 8 | 6900 |
| COc1ccc(C(=O)O)cc1S(=O)(=O)Nc1ccc(C(F)(F)F)cc1N1CCCCC1 | Endoplasmic reticulum aminopeptidase 2 (ERAP2, Homo sapiens, UniProt Q6P179, K392N) | enzyme activity | inhibitor |  |  | 44000 |
| COc1cc(Nc2ncc(F)c(Nc3ccc4c(n3)NC(=O)C(C)(C)O4)n2)cc(OC)c1OC | Adenosine receptor A3 (ADORA3, Homo sapiens, UniProt P0DMS8) | cell-free assay | inhibitor |  |  | 20 |
| CC(C)C[C@H](NC(=O)[C@H](Cc1ccccc1)NC(=O)[C@H](Cc1ccc(O)cc1)NC(=O)CNC(=O)[C@H](CCCCN)NC(=O)[C@H](CO)NC(=O)[C@H](CCC(N)=O)NC(=O)CNC(=O)[C@@H](NC(=O)[C@H](CO)NC(=O)[C@@H]1CCCN1C(=O)[C@H](CO)NC(=O)[C@H](CCC(N)=O)NC(=O)[C@H](Cc1ccc(O)cc1)NC(=O)[C@H](CCC(=O)O)NC(=O)[C@H](C)NC(=O)[C@H](CCCCN)NC(=O)[C@@H](N)Cc1ccccc1)C(C)C)C(=O)N[C@@H](Cc1ccccc1)C(=O)N[C@@H](CCCNC(=N)N)C(=O)N1CCC[C@H]1C(=O)N[C@@H](CCCNC(=N)N)C(=O)N[C@@H](CC(N)=O)C(N)=O | Neuromedin-U receptor 2 (Mus musculus, UniProt Q8BZ39) | ligand displacement |  | radioligand |  | 0.0302 |
| Cl.Cl.N.N.N.N.N.N.N.N.[N-3].[Ru+4].[Ru+4] | MCU | transporter uptake | inhibitor |  |  | 8.6 |
| N.N.N.N.N.N.N.N.O=C(O)c1ccccc1.O=C(O)c1ccccc1.[N-3].[Ru+4].[Ru+4] | MCU | transporter uptake | inhibitor |  |  | 13.9 |
| N#Cc1nn(C(=O)C2CCCC2)c2ncccc12 | ELANE | enzyme activity | inhibitor | fluorescence |  | 160 |
